Key:
[1] = test system: Cyperus iria; assay: Post-emergence herbicidal activity against Cyperus iria assessed as growth inhibition at emulsified concentrate of 37.5 g/ai ha after 15 days by greenhouse test; format: functional
[2] = test system: Poa annua; assay: Post-emergence herbicidal activity against Poa annua assessed as growth inhibition at emulsified concentrate of 150 g/ai ha after 15 days by greenhouse test; format: functional
Method in brief: (§1)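 About 20 seeds sown 1–3 cm deep, grown at 15–30 °C and 50% RH. Monocot seedlings sprayed postemergence at the one-leaf stage with a 100 g/L emulsifiable concentrate (DMF/Tween-80) diluted in water, 150 g ai/ha. Untreated and solvent controls included. Visual rating at 15 days, three replicates.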

[3] = test system: Amaranthus retroflexus; assay: Post-emergence herbicidal activity against Amaranthus retroflexus assessed as growth inhibition at emulsified concentrate of 75 g/ai ha after 15 days by greenhouse test; format: functional
Method in brief: (§2)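 Compounds were made up as 100 g/L emulsifiable concentrates in DMF with Tween-80, then diluted in water. About 20 seeds were sown 1-3 cm deep in pots and grown in a greenhouse at 15-30 °C and 50% relative humidity. Sprays were applied postemergence at the two-leaf stage. Untreated and DMF + Tween-80 solvent controls were included. Injury was scored visually 15 days after treatment, with three replicates per treatment.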

[4] = test system: Echinochloa crus-galli; assay: Post-emergence herbicidal activity against Echinochloa crus-galli (barnyard grass) assessed as growth inhibition at emulsified concentrate of 150 g/ai ha after 15 days by greenhouse test; format: functional; method in brief: as §1
[5] = test system: Amaranthus retroflexus; assay: Post-emergence herbicidal activity against Amaranthus retroflexus assessed as growth inhibition at emulsified concentrate of 37.5 g/ai ha after 15 days by greenhouse test; format: functional; method in brief: as §2
[6] = molecular target: T1, Protoporphyrinogen oxidase (Homo sapiens, UniProt P50336); assay: Inhibition of Homo sapiens (human) recombinant protoporphyrinogen oxidase expressed in Escherichia coli JM109 assessed as oxidation of protoporphyrinogen IX substrate by fluorescence assay
T1 sequence (P50336 whole entry): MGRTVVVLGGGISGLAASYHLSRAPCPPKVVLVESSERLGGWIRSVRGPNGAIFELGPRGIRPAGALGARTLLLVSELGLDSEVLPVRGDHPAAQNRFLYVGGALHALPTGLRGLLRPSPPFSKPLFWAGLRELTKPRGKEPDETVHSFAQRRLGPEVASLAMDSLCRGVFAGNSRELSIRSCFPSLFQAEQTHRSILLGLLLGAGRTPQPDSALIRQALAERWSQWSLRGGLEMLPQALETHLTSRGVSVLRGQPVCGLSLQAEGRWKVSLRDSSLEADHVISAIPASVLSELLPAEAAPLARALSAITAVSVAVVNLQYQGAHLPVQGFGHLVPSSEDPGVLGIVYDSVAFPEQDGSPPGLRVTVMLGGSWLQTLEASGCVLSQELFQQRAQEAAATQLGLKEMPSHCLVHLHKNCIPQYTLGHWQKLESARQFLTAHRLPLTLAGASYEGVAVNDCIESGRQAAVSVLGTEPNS

[7] = test system: Cyperus iria; assay: Post-emergence herbicidal activity against Cyperus iria assessed as growth inhibition at emulsified concentrate of 150 g/ai ha after 15 days by greenhouse test; format: functional
[8] = test system: Rumex acetosa; assay: Post-emergence herbicidal activity against Rumex acetosa assessed as growth inhibition at emulsified concentrate of 37.5 g/ai ha after 15 days by greenhouse test; format: functional
[9] = test system: Eclipta prostrata; assay: Post-emergence herbicidal activity against Eclipta prostrata assessed as growth inhibition at emulsified concentrate of 37.5 g/ai ha after 15 days by greenhouse test; format: functional; method in brief: as §2
[10] = test system: Polygonum humifusum; assay: Post-emergence herbicidal activity against Polygonum humifusum assessed as growth inhibition at emulsified concentrate of 37.5 g/ai ha after 15 days by greenhouse test; format: functional
[11] = test system: Rumex acetosa; assay: Post-emergence herbicidal activity against Rumex acetosa assessed as growth inhibition at emulsified concentrate of 150 g/ai ha after 15 days by greenhouse test; format: functional
[12] = test system: Abutilon theophrasti; assay: Post-emergence herbicidal activity against Abutilon theophrasti (velvetleaf) assessed as growth inhibition at emulsified concentrate of 150 g/ai ha after 15 days by greenhouse test; format: functional
[13] = test system: Eclipta prostrata; assay: Post-emergence herbicidal activity against Eclipta prostrata assessed as growth inhibition at emulsified concentrate of 150 g/ai ha after 15 days by greenhouse test; format: functional
Method in brief: (§3)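 About 20 seeds sown 1–3 cm deep, grown at 15–30 °C and 50% RH. Dicot seedlings sprayed postemergence at the two-leaf stage with a 100 g/L emulsifiable concentrate (DMF/Tween-80) diluted in water, 150 g ai/ha. Untreated and solvent controls included. Visual rating at 15 days, three replicates.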

[14] = test system: Polygonum humifusum; assay: Post-emergence herbicidal activity against Polygonum humifusum assessed as growth inhibition at emulsified concentrate of 150 g/ai ha after 15 days by greenhouse test; format: functional
[15] = test system: Rumex acetosa; assay: Post-emergence herbicidal activity against Rumex acetosa assessed as growth inhibition at emulsified concentrate of 75 g/ai ha after 15 days by greenhouse test; format: functional
[16] = test system: Amaranthus retroflexus; assay: Post-emergence herbicidal activity against Amaranthus retroflexus assessed as growth inhibition at emulsified concentrate of 150 g/ai ha after 15 days by greenhouse test; format: functional; method in brief: as §3
[17] = test system: Digitaria sanguinalis; assay: Post-emergence herbicidal activity against Digitaria sanguinalis (hairy crabgrass) assessed as growth inhibition at emulsified concentrate of 150 g/ai ha after 15 days by greenhouse test; format: functional; method in brief: as §1
[18] = test system: Brassica juncea; assay: Post-emergence herbicidal activity against Brassica juncea assessed as growth inhibition at emulsified concentrate of 37.5 g/ai ha after 15 days by greenhouse test; format: functional; method in brief: as §2
[19] = test system: Brassica juncea; assay: Post-emergence herbicidal activity against Brassica juncea assessed as growth inhibition at emulsified concentrate of 150 g/ai ha after 15 days by greenhouse test; format: functional; method in brief: as §3
[20] = test system: Abutilon theophrasti; assay: Post-emergence herbicidal activity against Abutilon theophrasti (velvetleaf) assessed as growth inhibition at emulsified concentrate of 37.5 g/ai ha after 15 days by greenhouse test; format: functional
[21] = test system: Polygonum humifusum; assay: Post-emergence herbicidal activity against Polygonum humifusum assessed as growth inhibition at emulsified concentrate of 75 g/ai ha after 15 days by greenhouse test; format: functional
[22] = test system: Eclipta prostrata; assay: Post-emergence herbicidal activity against Eclipta prostrata assessed as growth inhibition at emulsified concentrate of 75 g/ai ha after 15 days by greenhouse test; format: functional; method in brief: as §2
[23] = test system: Abutilon theophrasti; assay: Post-emergence herbicidal activity against Abutilon theophrasti (velvetleaf) assessed as growth inhibition at emulsified concentrate of 75 g/ai ha after 15 days by greenhouse test; format: functional
[24] = test system: Cyperus iria; assay: Post-emergence herbicidal activity against Cyperus iria assessed as growth inhibition at emulsified concentrate of 75 g/ai ha after 15 days by greenhouse test; format: functional
[25] = test system: Brassica juncea; assay: Post-emergence herbicidal activity against Brassica juncea assessed as growth inhibition at emulsified concentrate of 75 g/ai ha after 15 days by greenhouse test; format: functional; method in brief: as §2

Row | SMILES | inhibition (INH) [1] [%] | inhibition (INH) [2] [%] | inhibition (INH) [3] [%] | inhibition (INH) [4] [%] | inhibition (INH) [5] [%] | Ki [6] [nM] | inhibition (INH) [7] [%] | inhibition (INH) [8] [%] | inhibition (INH) [9] [%] | inhibition (INH) [10] [%] | inhibition (INH) [11] [%] | inhibition (INH) [12] [%] | inhibition (INH) [13] [%] | inhibition (INH) [14] [%] | inhibition (INH) [15] [%] | inhibition (INH) [16] [%] | inhibition (INH) [17] [%] | inhibition (INH) [18] [%] | inhibition (INH) [19] [%] | inhibition (INH) [20] [%] | further results
1 | CCOC(=O)CSc1nc2cc(-n3nc(C(C)(C)C)oc3=O)c(F)cc2s1 | 60 | 0 | 50 | 0 | 50 | 1580 | 70 | 50 | 0 | 70 | 70 | 0 | 50 | 80 | 50 | 90 | 0 | 0 | 50 | 0 | inhibition (INH) [21]: 70%; inhibition (INH) [22]: 0%; inhibition (INH) [23]: 0%; inhibition (INH) [24]: 70%; inhibition (INH) [25]: 50%
2 | CCOC(=O)C(C)Sc1nc2cc(-n3nc(C(C)(C)C)oc3=O)c(F)cc2s1 (centres undefined) | 90 | 0 | 60 | 0 | 60 | 1420 | 100 | 95 | 80 | 60 | 100 | 100 | 95 | 70 | 95 | 90 | 50 | 70 | 75 | 80 | inhibition (INH) [21]: 70%; inhibition (INH) [22]: 85%; inhibition (INH) [23]: 100%; inhibition (INH) [24]: 90%; inhibition (INH) [25]: 70%
3 | CC(C)OC(=O)CSc1nc2cc(-n3nc(C(C)(C)C)oc3=O)c(F)cc2s1 | 50 | 0 | 85 | 0 | 0 | 1170 | 60 | 50 | 0 | 40 | 70 | 0 | 70 | 60 | 60 | 90 | 0 | 40 | 40 | 0 | inhibition (INH) [21]: 40%; inhibition (INH) [22]: 0%; inhibition (INH) [23]: 0%; inhibition (INH) [24]: 50%; inhibition (INH) [25]: 50%
4 | CCCOC(=O)CSc1nc2cc(-n3nc(C(C)(C)C)oc3=O)c(F)cc2s1 | 40 | 0 | 60 | 0 | 0 | 700 | 60 | 50 | 0 | 60 | 70 | 0 | 90 | 80 | 60 | 100 | 0 | 50 | 50 | 0 | inhibition (INH) [21]: 70%; inhibition (INH) [22]: 40%; inhibition (INH) [23]: 0%; inhibition (INH) [24]: 40%; inhibition (INH) [25]: 50%
5 | CCOC(=O)CCCSc1nc2cc(-n3nc(C(C)(C)C)oc3=O)c(F)cc2s1 | 60 | 0 | 80 | 0 | 60 | 700 | 70 | 50 | 50 | 50 | 70 | 50 | 70 | 80 | 60 | 90 | 0 | 50 | 50 | 0 | inhibition (INH) [21]: 80%; inhibition (INH) [22]: 60%; inhibition (INH) [23]: 0%; inhibition (INH) [24]: 60%; inhibition (INH) [25]: 50%
6 | CCOC(=O)C(C)Sc1nc2cc(-n3nc(C(C)(C)C)oc3=O)c(Cl)cc2s1 (centres undefined) | 60 | 0 | 100 | 0 | 60 | 1690 | 70 | 0 | 0 | 40 | 60 | 0 | 70 | 70 | 30 | 100 | 0 | 0 | 50 | 0 | inhibition (INH) [21]: 60%; inhibition (INH) [22]: 40%; inhibition (INH) [23]: 0%; inhibition (INH) [24]: 60%; inhibition (INH) [25]: 0%
7 | CCOC(=O)CSc1nc2cc(-n3nc(C(C)(C)C)oc3=O)c(Br)cc2s1 |  | 0 |  | 0 |  | 6960 |  |  |  |  |  |  | 0 |  |  | 75 | 0 |  | 0 |  | 
8 | CC(C)OC(=O)CSc1nc2cc(-n3nc(C(C)(C)C)oc3=O)c(Br)cc2s1 |  | 0 |  | 0 |  | 5970 |  |  |  |  |  |  | 0 |  |  | 75 | 0 |  | 0 |  | 
